# Screens: PubChem BioAssay, Broad Institute
# ARNT TACC3 PPI – disruptors of human ARNT/TACC3 interaction | inhibition, % at 9.99 µM | AlphaScreen His-ARNT PAS-B/GST-TACC3 binding, luminescence; TACC3 fragment carries E629A point mutation | Q9Y6A5 | AID 623870 | 390,000 tested, 0.66% active;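 active means mean inhibition of replicates at least 50% and at least half of replicates each reaching 50%; inconclusive means half or more replicates reach 50% but mean below 50%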;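 further: 0% = complete ARNT plus TACC3 wells and 100% = ARNT alone without TACC3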
# T cruzi inh – blocks replication of Trypanosoma cruzi; T. cruzi beta-gal in NIH3T3, luminescence, 90 h; inhibition, % (test concentration not listed); 300,000 tested, 1.4% active; AID 1885;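 active means mean inhibition across valid replicates above about 55%, limit read from the data; inconclusive means mean below that limit but half or more replicates reach it; inactive means mean below it, under half of replicates reach it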;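 further: signal also drops with host cell toxicity which is not excluded here; 0% = plate median of DMSO wells and 100% = zero luminescence signal; higher percent means less beta-gal luminescence so fewer parasites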
#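 Assay system: NIH/3T3 host cells with β-galactosidase reporter T. cruzi; input: 5,000 host fibroblasts per well; compound: single 50 nL compound addition per well in DMSO; timing: ≥90 h infection period, 3 h prior cell attachment; measured by: GalScreen β-gal luminescence, detergent lysis, 60 min; evaluation: percent inhibition of parasite-derived β-gal signal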
# HIF activator – HIF pathway transcriptional activation; AID 1910; U2OS HRE-luciferase reporter, luminescence; normalized: DMSO 0%, desferrioxamine 100%; 300,000 tested, 0.32% active; activation, % at 7.5 µM (by protocol);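 active means mean activation of at least 10% of the iron chelator positive control signal, with at least half of replicates also reaching 10%; inconclusive means mean and replicate majority disagree about reaching 10%; inactive means mean and most replicates under 10%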
# AI-2 QS modul – modulates the Vibrio harveyi AI-2 quorum sensing system | Vibrio harveyi JMH597 AI-2 luminescence/OD600 ratio, 9 h; stronger effect = lower value; strain lacks LuxN and CqsS sensors; 0 = neutral-control median | activity change, % at 7.5 µM | 300,000 tested, 0.4% active | AID 2094; in the data active means activity change below about -75%, passing the limit was not always enough; inconclusive means no clear call, values can overlap the other calls;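 further: luminescence divided by OD600 gain over 9 h not by final OD600 alone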
# * marks the source's active call; other numbers are inactive results; ? = inconclusive; . = not tested or not shown. Hits are enriched below; roughly 2% of the tested compounds scored in any of these assays.
SMILES,ARNT TACC3 PPI,T cruzi inh,HIF activator,AI-2 QS modul
Cc1occc1C(=O)NC1CCCCCC1,.,-15,13*,27
CC1(C)Cc2c(c(N3CCOCC3)nc3sc4c(NCc5ccccc5)nnnc4c23)CS1,-4,62*,0,8
Cc1cccc(NC(=O)Cn2c(/C=C/c3ccccc3)nc3ccccc32)c1,48*,17,3,20
COc1ccc(/C=N\NC(=O)c2ccc(F)cc2)cc1COc1cc(F)ccc1[N+](=O)[O-],-5,27,0,12
O=C1CCC[C@@H]2Cc3[nH]c4c(Cl)ccc(Cl)c4c3[C@@H]3CCN1[C@H]23,0,64*,0,2
Cc1c(C(=O)NCC2COc3ccccc3O2)oc2ccc(S(=O)(=O)N3CC(C)CC(C)C3)cc12 (centres undefined),-6,63*,-1,15
Cc1ccc(-n2c(C)cc(/C=N/NC(N)=S)c2C)cc1,-3,65*,1,33
COc1ccc(S(=O)(=O)N(C)C[C@H]2OCCCC[C@@H](C)Oc3ccc(NC(=O)Nc4ccc5c(c4)OCO5)cc3C(=O)N([C@@H](C)CO)C[C@H]2C)cc1,-6,.,.,.
Cc1ccc(NC(=S)N=Nc2c(O)[nH]c3ccccc23)cc1,-5,68*,2,38
COc1cc(NCCCNC(C)C)c2nccc(C)c2c1,77*,.,.,.
C(=N\Nc1nc2ccccc2s1)/c1cccs1,14,3,1,20
O=C(Nn1cnc2ccccc2c1=O)c1ccccc1Cl,2,-36,1,-4
Cn1c(C(=O)NCc2cccnc2)cc2sc(Cl)cc21,-2,61*,1,11
Nc1nonc1C(=O)NCCN=Cc1ccccc1O,-3,-9,0,22
CCCC#Cc1cnc2c(c1)C(=O)N([C@@H](C)CO)C[C@@H](C)[C@@H](CN(C)S(C)(=O)=O)O2,2,.,.,.
CCN(CC)C(=O)C1CCCN(Cc2ccccc2)C1 (centres undefined),-14,16,0,17
CCCOC(=O)C(=O)NNc1ccccc1,-2,49,0,13
O=C(C[C@@H]1C=C[C@H](NC(=O)CCN2CCCCC2)[C@@H](CO)O1)NCc1ccc(Cl)c(Cl)c1,-10,.,.,.
O=C(NC(NC(=S)Nc1ccccc1Cl)C(Cl)(Cl)Cl)c1cccc(Cl)c1 (centres undefined),-2,60*,1,24
COc1cc(/C=N/Nc2nc(Nc3ccccc3)nc(-n3nc(C)cc3C)n2)cc(OC)c1OC,.,55*,0,7
Cc1sc(NC(=O)c2ccco2)c(C(c2cccnc2)N2CCC(C)CC2)c1C (centres undefined),-2,72*,-1,15
O=C(N/N=C/c1ccc([N+](=O)[O-])o1)C1CCCC1,-2,72*,1,?
CN1CCN(C(=O)C[C@@H]2CC[C@H]3[C@@H](COC[C@H](O)CN3Cc3ccc4c(c3)OCO4)O2)CC1,8,.,.,.
COc1ccc(S(=O)(=O)N[C@@H]2C=C[C@@H](CC(=O)NCCc3ccccc3)O[C@@H]2CO)cc1,-1,.,.,.
COCC#Cc1cnc2c(c1)C(=O)N([C@@H](C)CO)C[C@H](C)[C@@H](CN(C)C(=O)c1ccc(F)cc1)O2,-15,.,.,.
SMILES,ARNT TACC3 PPI,T cruzi inh,HIF activator,AI-2 QS modul
C/C(=N/NC(=O)C(O)(c1ccccc1)c1ccccc1)c1ccc([N+](=O)[O-])o1,32,75*,0,96
CCOC(=O)c1c(S(=O)(=O)N2CCCCCC2)c(C)n(C)c1C,3,7,1,20
CCOC(=O)c1sc(NC(=O)CNCc2ccccn2)c(C(=O)OCC)c1C,48*,53,0,7
O=C(NNC(=S)NC(=O)c1cccc([N+](=O)[O-])c1)c1ccc(Br)cc1,20,29,0,-212*
CC(NC(=O)COc1ncnc2cc([N+](=O)[O-])ccc12)c1ccccc1 (centres undefined),3,-11,0,15
Cc1ccc(N(CCC#N)C(=O)CCl)cc1C,.,59*,0,1
COc1ccc(NC(=O)Nc2cccc3c2O[C@@H](CN(C)Cc2ccc(C(=O)O)cc2)[C@H](C)CN([C@H](C)CO)C3=O)cc1,-3,.,.,.
CO[C@H]1CN(C)C(=O)c2cc(NS(=O)(=O)c3cn(C)cn3)ccc2OC[C@@H](C)N(CC2CC2)C[C@@H]1C,-8,.,.,.
CCCCC(=O)N1CCN(c2nc3ccc(F)cc3s2)CC1,18,-14,9.8*,8
Cc1cccc(NC(=S)N(CCc2nc3cc(C)c(C)cc3[nH]2)Cc2cccnc2)c1,-1,79*,0,-5
CNC[C@@H]1OCCCC[C@H](C)Oc2ccc(NS(=O)(=O)c3c(C)noc3C)cc2C(=O)N([C@H](C)CO)C[C@@H]1C,-14,.,.,.
